The values below come from ChEMBL document CHEMBL4354866, “TREK Channel Family Activator with a Well-Defined Structure-Activation Relationship for Pain and Neurogenic Inflammation” (J Med Chem, 2020).

Data set [1] deals with T1, Potassium channel subfamily K member 2 (Homo sapiens) (UniProt O95069).
T1 sequence (whole entry): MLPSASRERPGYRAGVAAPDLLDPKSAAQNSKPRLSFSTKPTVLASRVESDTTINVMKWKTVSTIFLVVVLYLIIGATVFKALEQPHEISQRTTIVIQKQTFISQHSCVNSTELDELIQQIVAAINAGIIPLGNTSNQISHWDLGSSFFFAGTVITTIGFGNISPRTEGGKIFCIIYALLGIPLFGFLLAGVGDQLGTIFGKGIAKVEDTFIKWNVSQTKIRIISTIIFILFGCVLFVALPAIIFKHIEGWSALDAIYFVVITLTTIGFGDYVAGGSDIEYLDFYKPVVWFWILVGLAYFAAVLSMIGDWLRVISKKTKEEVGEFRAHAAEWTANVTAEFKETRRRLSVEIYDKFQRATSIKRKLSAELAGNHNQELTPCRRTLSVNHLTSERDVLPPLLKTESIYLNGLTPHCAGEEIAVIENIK
The data set is described as follows: Activation of recombinant human TREK1 expressed in HEK293T cells assessed as increase in K+ current amplitude measured after compound washout by whole cell voltage clamp electrophysiological analysis. In kind it is cell-based. In a few lines: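 HEK-293T cells expressing human TREK-1, whole-cell clamp. Current recorded during extracellular compound application and again after washout.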

The target of data set [2] is T2, Potassium channel subfamily K member 18 (Homo sapiens) (UniProt Q7Z418).
T2 sequence (whole entry): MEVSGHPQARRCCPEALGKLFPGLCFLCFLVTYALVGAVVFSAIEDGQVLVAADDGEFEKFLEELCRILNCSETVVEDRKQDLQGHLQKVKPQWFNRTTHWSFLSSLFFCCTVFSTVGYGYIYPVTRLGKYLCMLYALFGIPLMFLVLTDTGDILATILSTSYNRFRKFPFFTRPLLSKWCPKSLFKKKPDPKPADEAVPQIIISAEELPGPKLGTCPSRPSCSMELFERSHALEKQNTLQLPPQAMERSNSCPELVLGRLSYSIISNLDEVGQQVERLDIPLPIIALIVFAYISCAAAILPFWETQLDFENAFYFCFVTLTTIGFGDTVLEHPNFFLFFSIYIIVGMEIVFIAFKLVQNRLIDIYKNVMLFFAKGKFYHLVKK
Nature of the data set: Activation of recombinant human TRESK expressed in HEK293T cells assessed as increase in K+ current amplitude at 10 uM by whole cell voltage clamp electrophysiological analysis. In kind it is cell-based. In a few lines:
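HEK-293T cells transiently transfected with the human K2P channel. Whole-cell clamp at -60 mV, 500-ms ramp -120 to +60 mV. Pipette 140 KCl (pH 7.4), external 145 NaCl/4 KCl (pH 7.3). Compound 10 μM, diluted from 10 mM DMSO stock into external solution.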

Data set [3] relates to Potassium channel subfamily K member 2 (Homo sapiens), O95069 [Y285A]. Nature of the data set: Activation of recombinant human TREK1 Y285A mutant expressed in HEK293T cells assessed as increase in K+ current amplitude by whole cell voltage clamp electrophysiological analysis. In kind it is cell-based. A digest of the protocol: (§1)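 Transiently transfected HEK-293T cells, whole-cell voltage clamp. Held at -60 mV, 500-ms ramp -120 to +60 mV. Pipette (mM) 140 KCl, 5 EGTA, 10 HEPES, pH 7.4; external 145 NaCl, 4 KCl, pH 7.3. Compound diluted from 10 mM DMSO stock and applied extracellularly. Current increase over control fitted to concentration–response curves for EC50.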

In data set [4] the target is Potassium channel subfamily K member 2 (Homo sapiens, UniProt O95069, F149A). The data set is described as follows: Activation of recombinant human TREK1 F149A mutant expressed in HEK293T cells assessed as increase in K+ current amplitude by whole cell voltage clamp electrophysiological analysis. In kind it is cell-based. A digest of the protocol:
as §1

Data set [5] deals with Potassium channel subfamily K member 2 (Homo sapiens, UniProt O95069, I293A). Nature of the data set: Activation of recombinant human TREK1 I293A mutant expressed in HEK293T cells assessed as increase in K+ current amplitude by whole cell voltage clamp electrophysiological analysis. In kind it is cell-based. A digest of the protocol: as §1
Data set [6] addresses T3, Potassium channel subfamily K member 2 (Homo sapiens, UniProt O95069, G275C). The data set is described as follows: Activation of recombinant human TREK1 G275C mutant expressed in HEK293T cells assessed as increase in K+ current amplitude in presence of MTSET by whole cell voltage clamp electrophysiological analysis. Type of data set: cell-based. A digest of the protocol:
(§2)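 Human TREK-1 G275C expressed in HEK-293T, whole-cell ramp recordings. Tested with or without MTSET, 1 mM final, diluted from 0.5 M DMSO stock within 120 s of application. Concentration–response curves for EC50, n = 5–19; 10 μM single-point comparison by one-way ANOVA with Tukey test.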

Data set [7] deals with T3, Potassium channel subfamily K member 2. The data set is described as follows: Activation of recombinant human TREK1 G275C mutant expressed in HEK293T cells assessed as increase in K+ current amplitude by whole cell voltage clamp electrophysiological analysis. Type of data set: cell-based. A digest of the protocol: as §2
A short description of data set [8]: Drug uptake in BALB/c mouse plasma at 5 mg/kg, ip administered as single dose by LC-MS/MS analysis. Type of data set: ADME, organism-based. As to conditions: in vivo. In a few lines: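 BALB/c mice (n = 6) given a single 5 mg/kg i.p. dose as a 0.5 mg/ml solution in 5% DMSO/5% Tween 80/90% saline. Plasma sampled at 0.083–8 h. Concentrations measured by LC-MS/MS against spiked standard curves; AUC, Tmax, Cmax and T1/2 calculated by non-compartmental analysis of mean concentrations.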

The subject of data set [9] is Mus musculus. Nature of the data set: Analgesic activity in ip dosed mouse assessed as increase in tail flick latency time measured up to 120 mins at 52 degC by tail immersion test. Type of data set: functional, organism-based. A digest of the protocol:
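Male BALB/c or C57BL/6 mice, 6–8 weeks, acclimated in a holder 15 min/day for 3 days. Distal 3 cm of tail immersed at 5, 20, 40, 46 or 52 °C; flick latency recorded, cut-off 15 s. Compound i.p. in 5% DMSO/5% Tween 80/90% saline (1.25–10 mg/kg at 52 °C; 5 mg/kg across temperatures).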
(In general: Thermal pain tests record how soon the animal reacts.)

For data set [10], the system named is Mus musculus. The data set is described as follows: Analgesic activity in mouse model of spared nerve injury assessed as reduction in number of hind paw lifting at 5 mg/kg, ip incubated for 30 mins measured within 5 mins by spontaneous pain test. In kind it is functional, organism-based. In a few lines: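 SNI mice, day 7, acclimated 3 days on a wire-mesh floor. Compound 5 mg/kg i.p. Starting 30 min after injection, mice were videotaped for 5 min and left hindpaw flinches counted blind; n = 7.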

Calls of active or inactive are those of the source.

T3 sequence (O95069 whole entry G275C): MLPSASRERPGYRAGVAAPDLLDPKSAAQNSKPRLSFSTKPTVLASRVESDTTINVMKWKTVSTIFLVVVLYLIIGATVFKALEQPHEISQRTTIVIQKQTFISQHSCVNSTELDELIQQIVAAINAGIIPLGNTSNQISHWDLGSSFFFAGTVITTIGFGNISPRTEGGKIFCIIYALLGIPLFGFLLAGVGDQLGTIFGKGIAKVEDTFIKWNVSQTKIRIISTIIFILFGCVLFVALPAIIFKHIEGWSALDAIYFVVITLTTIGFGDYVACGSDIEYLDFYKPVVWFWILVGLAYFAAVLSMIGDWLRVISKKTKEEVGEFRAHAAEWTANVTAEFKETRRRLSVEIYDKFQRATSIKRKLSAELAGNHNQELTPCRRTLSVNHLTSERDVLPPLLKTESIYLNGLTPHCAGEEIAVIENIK
Chain of Potassium channel subfamily K member 2 (Homo sapiens, UniProt O95069, I293A) (O95069 whole entry I293A): as the sequence (O95069 whole entry G275C) above, with C275G, I293A counted along it
Chain of Potassium channel subfamily K member 2 (Homo sapiens, UniProt O95069, F149A) (O95069 whole entry F149A): as the sequence (O95069 whole entry G275C) above, with F149A, C275G counted along it

Regarding `Cc1ccc2nc(-c3ccc(NC(=O)[C@@H]4CC[C@H](C(=O)O)C4)cc3)sc2c1`, the result in data set [1] and in data set [3] was inactive. Besides, the outcome (in data set [2]; with Mus musculus [10]) was Active. The EC50 is 22.4 µM in [4], 7.98 µM in [5], 18.4 µM in [6] and 15.2 µM in data set [7]. Besides, the Drug uptake result in data set [8] is reported as “Active”. Also, the Activity result with Mus musculus [9] was “Dose-dependent effect”.

As usually defined, the EC50 is the concentration at which the effect is half-maximal.
